Experiment [1] concerns MCF7. Briefly: Cytotoxicity against human MCF7 cells assessed as inhibition of cell viability after 72 hrs by calcien AM dye based fluorescence analysis. The note with it: MCF7, 72 h. Type of experiment: functional. The method, boiled down: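 MCF7 cells grown in DMEM with 10% FBS, 2 mM glutamine, penicillin and streptomycin at 37 °C and 5% CO2. About 10,000 cells per well, left 4 h, then a concentration range added in triplicate, DMSO ≤0.5% final. After 72 h, 1 µg/ml calcein AM (final) for 1 h; fluorescence read at 485/538 nm. Viability given as % of control; IC50 read graphically from dose-response curves; mean of ≥3 independent experiments.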

The test system of experiment [2] is MCF7. Briefly: Cell cycle arrest in human MCF7 cells assessed as accumulation of cells in G2+M phase at 100 uM after 24 hrs by propidium iodide staining based flow cytometry relative to untreated control. It counts as functional. The method, boiled down: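 Flow cytometry on MCF7 cells given 100 µM for 24 h. About one million cells fixed in 90% methanol and rehydrated. DNA stained with propidium iodide, read at 488/575 nm (ex/em). The value is the G2+M fraction of treated cells divided by the G2+M fraction of untreated control cells.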
(In general: A flow cytometer gives signals particle by particle.)

Experiment [3] addresses Cyclin-dependent kinase 2/cyclin E1 (Homo sapiens, UniProt P24941). Briefly: Inhibition of recombinant CDK2/cyclin E (unknown origin) using histone H1 as substrate in presence of [gamma-33P]ATP. Type of experiment: protein-complex assay.
The target of experiment [4] is Cyclin-dependent kinase 1/cyclin B1 (Homo sapiens, UniProt P06493). The experiment in a line: Inhibition of recombinant CDK1/cyclin B (unknown origin) using histone H1 as substrate in presence of [gamma-33P]ATP. It counts as protein-complex assay.
Experiment [5] concerns the target Aurora kinase A/B (Homo sapiens) (UniProt Q96GD4+O14965). The experiment in a line: Activity at Aurora kinase A/B in human MCF7 cells assessed as histone H3 phosphorylation at Ser10 at 100 uM after 24 hrs by flow cytometry relative to untreated control. It counts as cell-based. The method, boiled down: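 Flow cytometry on MCF7 cells exposed 24 h to 100 µM. About one million cells fixed in 90% methanol, rehydrated, and labelled with primary antibody to pH3 Ser10, then an Alexa Fluor 488 secondary. Alexa read at 488/525 nm (ex/em). The value is the fraction of pH3-positive cells in treated cultures divided by that in untreated control.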

Experiment [6] deals with Cyclin-dependent kinase 1/cyclin B1 (Homo sapiens) (UniProt P06493+P14635). The experiment in a line: Ratio of compound IC50 to roscovitine IC50 for recombinant CDK1/cyclin B (unknown origin). It counts as protein-complex assay.
Experiment [7] addresses Cyclin-dependent kinase 2/cyclin E1 (Homo sapiens) (UniProt P24864+P24941). The experiment in a line: Ratio of compound IC50 to roscovitine IC50 for recombinant CDK2/cyclin E (unknown origin). It counts as protein-complex assay.
Experiment [8] has as its system MCF7. The experiment in a line: Ratio of compound IC50 to roscovitine IC50 for human MCF7 cells after 72 hrs by calcien AM dye based fluorescence analysis. Type of experiment: functional.

Chain of Cyclin-dependent kinase 1/cyclin B1 (P06493 whole entry): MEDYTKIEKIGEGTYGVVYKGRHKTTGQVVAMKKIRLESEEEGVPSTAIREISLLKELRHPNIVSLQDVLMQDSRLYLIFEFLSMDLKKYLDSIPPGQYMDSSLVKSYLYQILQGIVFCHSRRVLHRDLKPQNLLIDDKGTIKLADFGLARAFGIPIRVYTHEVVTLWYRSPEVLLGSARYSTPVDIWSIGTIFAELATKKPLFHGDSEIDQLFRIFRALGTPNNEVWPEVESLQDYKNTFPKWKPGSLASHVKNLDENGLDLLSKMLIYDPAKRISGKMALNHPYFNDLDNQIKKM
Chain of Cyclin-dependent kinase 1/cyclin B1 (P14635 whole entry, further chain): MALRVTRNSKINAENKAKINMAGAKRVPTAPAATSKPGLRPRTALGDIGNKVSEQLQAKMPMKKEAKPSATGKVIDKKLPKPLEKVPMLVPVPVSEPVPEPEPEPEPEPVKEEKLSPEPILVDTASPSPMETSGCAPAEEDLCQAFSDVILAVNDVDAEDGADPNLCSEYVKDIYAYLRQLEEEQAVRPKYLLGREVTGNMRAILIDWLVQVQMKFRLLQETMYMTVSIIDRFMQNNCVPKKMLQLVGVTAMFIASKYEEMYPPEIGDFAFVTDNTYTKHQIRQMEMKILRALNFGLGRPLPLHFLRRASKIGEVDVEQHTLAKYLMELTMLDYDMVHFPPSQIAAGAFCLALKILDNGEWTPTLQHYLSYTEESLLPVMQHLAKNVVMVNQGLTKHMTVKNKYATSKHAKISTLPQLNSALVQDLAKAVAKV
Chain of Aurora kinase A/B (Homo sapiens) (O14965 whole entry, looked up): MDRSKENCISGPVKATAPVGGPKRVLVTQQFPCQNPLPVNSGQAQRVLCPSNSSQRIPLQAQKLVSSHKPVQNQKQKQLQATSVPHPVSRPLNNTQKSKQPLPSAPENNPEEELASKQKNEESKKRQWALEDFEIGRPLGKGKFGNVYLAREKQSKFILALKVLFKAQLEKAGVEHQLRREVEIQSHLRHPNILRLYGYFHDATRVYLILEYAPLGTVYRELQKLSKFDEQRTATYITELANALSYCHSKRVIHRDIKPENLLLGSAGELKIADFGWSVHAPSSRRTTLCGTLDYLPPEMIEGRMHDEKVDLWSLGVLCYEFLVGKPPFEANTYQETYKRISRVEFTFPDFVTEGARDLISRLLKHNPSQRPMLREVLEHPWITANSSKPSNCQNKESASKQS
Chain of Aurora kinase A/B (Homo sapiens) (Q96GD4 whole entry, looked up): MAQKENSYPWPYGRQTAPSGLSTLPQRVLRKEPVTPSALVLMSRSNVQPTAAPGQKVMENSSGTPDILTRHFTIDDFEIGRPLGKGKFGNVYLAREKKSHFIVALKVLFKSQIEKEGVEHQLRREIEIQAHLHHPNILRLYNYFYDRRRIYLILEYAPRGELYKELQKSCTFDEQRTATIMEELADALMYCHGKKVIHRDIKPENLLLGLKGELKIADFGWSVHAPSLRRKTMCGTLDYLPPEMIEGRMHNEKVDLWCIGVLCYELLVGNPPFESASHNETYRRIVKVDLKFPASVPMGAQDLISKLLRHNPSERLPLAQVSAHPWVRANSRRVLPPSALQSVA
Chain of Cyclin-dependent kinase 1/cyclin B1 (Homo sapiens) (P06493 whole entry, looked up): as the sequence (P06493 whole entry) above
Chain of Cyclin-dependent kinase 1/cyclin B1 (Homo sapiens) (P14635 whole entry, looked up): as the sequence (P14635 whole entry, further chain) above

Consider `N=C(N)Nc1nc(N)nc2c1ncn2CC(F)(F)F`, for which the IC50 (in the experiment on MCF7 [1]; in experiment [3]; in experiment [4]) was more than 100 µM each time. The Ratio in the experiment with MCF7 [2] was determined as 0.8.
Regarding `CC[C@@H](N)COc1nc(NC(=N)N)c2ncn(C(C)C)c2n1`, the figures for the IC50 (with MCF7 [1]; in experiment [3]; in experiment [4]) were more than 100 µM, 13.3 µM and 47.6 µM, respectively. Moreover, the Ratio amounted to 0.8 with MCF7 [2] and 1.08 in experiment [5].
Turning to `[N-]=[N+]=NCCn1cnc2c(NC(=N)N)nc(N)nc21`, the IC50 (commonly the point on the concentration scale where inhibition reaches its midpoint) with MCF7 [1] is more than 100 µM; in experiment [3], 74.9 µM; in experiment [4] it was more than 100 µM. Moreover, in the experiment with MCF7 [2], the Ratio amounted to 1.4.
For `CC(C)[C@@H](N)COc1nc(NC(=N)N)c2ncn(C(C)C)c2n1`, the IC50 is 79.4 µM in the experiment on MCF7 [1], 8 µM in experiment [3] and 15.6 µM in experiment [4]. In addition, the figures for the Ratio (in the experiment with MCF7 [2]; in experiment [5]) were 2.1 and 0.39, respectively.
On to `CCn1cnc2c(N)nc(N)nc21`, for which the values for the IC50 (in the experiment with MCF7 [1]; in experiment [3]; in experiment [4]) were more than 100 µM, 7.9 µM and 37.5 µM, respectively. Also, in the experiment with MCF7 [2], the Ratio is on record as 1.2.
On to `CC(C)n1cnc2c(NC(=N)N)nc(OC[C@@H]3CCCN3)nc21`, for which the figures for the IC50 (in the experiment on MCF7 [1]; in experiment [3]; in experiment [4]) were more than 100 µM, 25.2 µM and more than 100 µM, respectively. In addition, the Ratio in the experiment with MCF7 [2] is 1.7; in experiment [5], 0.8.
Turning to `N=C(N)Nc1nc(N)nc2c1ncn2CCN`, the IC50 is more than 100 µM with MCF7 [1], more than 100 µM in experiment [3] and more than 50 µM in experiment [4]. Further, in the experiment on MCF7 [2], the Ratio was found to be 1.
On to `CC(C)n1cnc2c(NC(=N)N)nc(NCCCCCCO)nc21`, for which the IC50 in the experiment on MCF7 [1] came out at 5.2 µM; in experiment [3], 1.6 µM; in experiment [4], 4.2 µM. In addition, the Ratio was 2 in the experiment with MCF7 [2] and 0.33 in experiment [5].
For `CC(C)n1cnc2c(NC(=N)N)nc(NCCCO)nc21` the same measures were 8.8 µM, 0.18 µM, 4.1 µM, 2.5 and 0.18.
For `CC(C)n1cnc2c(NC(=N)N)nc(N3CCC[C@@H]3CO)nc21` the same measures were 20.4 µM, 0.67 µM, 6.2 µM, 2 and 0.1.
Consider `CC(C)n1cnc2c(N)nc(N)nc21`, for which the IC50 with MCF7 [1] is more than 100 µM; in experiment [3], 22.2 µM; in experiment [4], 64.9 µM. The Ratio in the experiment with MCF7 [2] was 0.9.
For the compound `CC[C@H](CO)Nc1nc(NCc2ccccc2)c2ncn(C(C)C)c2n1` [SELICICLIB], the IC50 in the experiment on MCF7 [1] is 20.2 µM.
Consider `CCn1cnc2c(NC(=N)N)nc(N)nc21`, for which the IC50 is 54.3 µM in the experiment on MCF7 [1], 1.7 µM in experiment [3] and 12.6 µM in experiment [4]. For the same compound, the Ratio IC50 in experiment [6] was determined as 5; in experiment [7], 5; in the experiment with MCF7 [8], 2. Further, the Ratio in the experiment on MCF7 [2] came out at 1.6; in experiment [5] it was 0.1.
Regarding `CC(C)n1cnc2c(NC(=N)N)nc(NC3CC3)nc21`, the figures for the IC50 (in the experiment on MCF7 [1]; in experiment [3]; in experiment [4]) were 5.4 µM, 0.5 µM and 6.4 µM, respectively. In addition, the Ratio with MCF7 [2] was 2.4; in experiment [5], 0.17.
For `CC(C)n1cnc2c(NC(=N)N)nc(N)nc21`, the IC50 with MCF7 [1] was 97.2 µM; in experiment [3], 1.3 µM; in experiment [4] it was 14.8 µM. Besides, the Ratio IC50 in experiment [6] turned out to be 5; in experiment [7] it was 5; with MCF7 [8] it was 4. The results for the Ratio (in the experiment with MCF7 [2]; in experiment [5]) were 2 and 0.18, respectively.
Regarding `CN(C)c1nc(N)nc2c1ncn2CCN=[N+]=[N-]`, the IC50 (in the experiment on MCF7 [1]; in experiment [3]; in experiment [4]) was more than 100 µM throughout. For the same compound, the Ratio with MCF7 [2] turned out to be 1.
On to `CC(C)n1cnc2c(NC(=N)N)nc(NCCO)nc21`, for which the IC50 with MCF7 [1] was 12.4 µM; in experiment [3] it was 0.82 µM; in experiment [4], 15.1 µM. The results for the Ratio (in the experiment with MCF7 [2]; in experiment [5]) were 2.9 and 0.15, respectively.
The matching figures for `CC(C)[C@H](N)COc1nc(NC(=N)N)c2ncn(C(C)C)c2n1`: 3.4 µM, 1.8 µM, 1.1 µM, 1.7 and 0.09.
As to `Cn1cnc2c(NC(=N)N)ncnc21`, the IC50 (in the experiment on MCF7 [1]; in experiment [3]; in experiment [4]) was more than 100 µM in each case. Moreover, in the experiment on MCF7 [2], the Ratio worked out at 1.
For the compound `CC[C@H](N)COc1nc(NC(=N)N)c2ncn(C(C)C)c2n1`, the IC50 in the experiment with MCF7 [1] is 16.3 µM; in experiment [3], 6.2 µM; in experiment [4] it was 8.1 µM. The Ratio with MCF7 [2] came to 1.5; in experiment [5] it was 0.07.
The matching figures for `CC(C)Cn1cnc2c(NC(=N)N)nc(N)nc21`: 96.6 µM, 66.5 µM, more than 100 µM, 3.5 and 7.
For `CC(C)[C@H](CO)Nc1nc(NC(=N)N)c2ncn(C(C)C)c2n1` the same measures were 10.5 µM, 0.14 µM, 2 µM, 2.3 and 0.13.
For `CC(C)n1cnc2c(NC(=N)N)nc(N3CCC[C@H]3CO)nc21` the same measures were 6.2 µM, 0.16 µM, 1.5 µM, 1.7 and 0.11.
For the compound `N=C(N)Nc1nc(N)nc2c1ncn2CCO`, the IC50 (in the experiment on MCF7 [1]; in experiment [3]; in experiment [4]) was more than 100 µM throughout. Moreover, the Ratio in the experiment with MCF7 [2] stood at 0.9.
Regarding `CCCn1cnc2c(NC(=N)N)nc(N)nc21`, the IC50 in the experiment with MCF7 [1] is 36.5 µM; in experiment [3], 10.7 µM; in experiment [4], 55.9 µM. In addition, the Ratio in the experiment on MCF7 [2] was 4; in experiment [5] it was 6.71.
Turning to `CC(C)n1cnc2c(NC(=N)N)nc(OC[C@H]3CCCN3)nc21`, the IC50 with MCF7 [1] was more than 100 µM; in experiment [3], 23.6 µM; in experiment [4], 81.5 µM. Also, the Ratio in the experiment with MCF7 [2] stood at 1.3.
On to `CC(C)[C@@H](CO)Nc1nc(NC(=N)N)c2ncn(C(C)C)c2n1`, for which the IC50 stood at 2.1 µM in the experiment with MCF7 [1], 0.071 µM in experiment [3] and 1.1 µM in experiment [4]. The Ratio in the experiment with MCF7 [2] came out at 1.8; in experiment [5] it was 0.09.
For `Cn1cnc2c(NC(=N)N)nc(N)nc21` the same measures were more than 100 µM, 6.8 µM, 38.2 µM, 1.5 and 0.81.

The values above are taken from ChEMBL document CHEMBL2331324, “Synthesis and biological evaluation of guanidino analogues of roscovitine” (Eur J Med Chem, 2013).
